Hits are enriched below; roughly 3.3% of the tested compounds scored in any of these assays.
PglD DTNB = PglD (C. jejuni) enzyme inhibition; purified PglD enzyme, DTNB colorimetric CoA detection; inhibition, % at 12.5 µM; 360,000 tested, 0.098% active; AID 602405; in the data active means inhibition above about 16%, passing the limit was not always enough; inconclusive means no clear call, values can overlap the other calls
DENV2 CPE rescue = DENV2-induced cell death inhibition; CPE inhibition, % at 9.99 µM; DENV2-infected cells, cytopathic effect rescue, plate reader; AID 651640; 350,000 tested, 1.7% active; in the data active means CPE inhibition above about 20%, passing the limit was not always enough; inconclusive means no clear call, values can overlap the other calls; tested in BHK-21 cells
FGF22 binding = shifts melting point of recombinant human FGF22. Q9HCT0. recombinant FGF22 thermal shift, SYPRO orange fluorescence; percent of sucrose octasulfate shift, DMSO zero. activity (Tm shift, normalised), % at 9.99 µM. 340,000 tested, 1.5% active. AID 651658;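 active means mean Tm shift, scaled 0 neutral to 100 positive control, at about 1.3% or above, every replicate too, limit read from the data; inconclusive means no clear call, values can overlap the other calls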
E-selectin induc = E-selectin induction on HUVECs | AID 686992 | activation, % at 7.58 µM | HUVEC E-selectin immunofluorescence imaging; normalized: neutral wells 0, TNF-alpha wells 100 | 260,000 tested, 0.37% active | P16581;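 active means mean E-selectin-positive cell signal at least 10% of the positive control, reached in at least 60% of replicates, without over 20% cell loss; inconclusive means no rule given, readout overlaps actives, possibly toxicity-flagged; inactive means the rest, including those meeting only one limit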
Target sequence (P16581 whole entry, looked up): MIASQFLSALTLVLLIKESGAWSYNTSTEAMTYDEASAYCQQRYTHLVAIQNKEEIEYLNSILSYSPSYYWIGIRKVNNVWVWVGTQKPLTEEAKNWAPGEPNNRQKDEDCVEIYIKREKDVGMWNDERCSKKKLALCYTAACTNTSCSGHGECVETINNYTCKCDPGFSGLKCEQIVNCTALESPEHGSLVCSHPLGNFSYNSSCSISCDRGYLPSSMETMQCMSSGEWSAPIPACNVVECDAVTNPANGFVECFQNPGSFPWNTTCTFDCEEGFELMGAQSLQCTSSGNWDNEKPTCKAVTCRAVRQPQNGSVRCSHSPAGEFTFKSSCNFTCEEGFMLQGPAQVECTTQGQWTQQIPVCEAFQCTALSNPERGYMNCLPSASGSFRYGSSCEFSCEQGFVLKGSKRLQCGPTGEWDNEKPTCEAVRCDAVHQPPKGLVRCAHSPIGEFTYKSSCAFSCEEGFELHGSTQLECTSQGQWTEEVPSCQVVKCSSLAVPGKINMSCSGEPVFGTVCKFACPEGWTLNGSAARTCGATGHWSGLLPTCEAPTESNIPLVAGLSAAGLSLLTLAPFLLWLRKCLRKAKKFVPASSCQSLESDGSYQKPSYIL
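Read-out basis: % PE-positive cells; Test system: HUVEC primary endothelial cells; Technique: immunofluorescence imaging; Dosing: single-point compound dose.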
Xi reactivation = reactivates the inactive X chromosome in mouse fibroblasts. XiGFP mouse fibroblasts, % GFP-positive cells imaging, 3 d; cells co-treated with 5-aza-dC sensitizer; scaled so ellipticine positive control = 100%. AID 743238. 360,000 tested, 0.055% active. activation, % at 7.58 µM;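 active means mean normalized replicate activation at least 10% and every replicate at or above 10%; inconclusive means only one of the two criteria met; inactive means mean below 10% and not all replicates reach 10%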
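System: XiGFP fibroblasts, SV40-immortalized. Medium: DMEM plus 5-aza-dC sensitizer. Doses: single point. Timing: 3 d treatment, 15 min room-temperature fixation. Control set: ellipticine 6 µM.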
Statin myotox sup = protects C2C12 myotubes from simvastatin toxicity; ATP luminescence, 48 h; scaled: DMSO 0, geranylgeraniol control 100; rescue of ATP level, % at 7.49 µM; 330,000 tested, 0.78% active;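 active means mean ATP rescue above about 67%, or every replicate alone reaching that limit, limit read from the data, passing the limit was not always enough; inconclusive means no clear call, values can overlap the other calls; inactive means mean under the limit and some replicate under it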;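 further: myotubes were challenged with 10 µM simvastatin during compound exposure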
A number is an active result; n = inactive; u = inconclusive; x = no result given; ! = a repeat was not active.

SMILES	PglD DTNB	DENV2 CPE rescue	FGF22 binding	E-selectin induc	Xi reactivation	Statin myotox sup
Cc1ccc(NC(=O)Cn2cnc3ccccc32)cc1C	x	n	43	x	n	n
CO[C@H]1CN(C)C(=O)c2cc(NC(=O)c3ccccc3F)ccc2OC[C@@H](C)N(CC2CCOCC2)C[C@@H]1C	n	n	n	n	n	n
C=CCC[C@@H](Cc1ccc(F)cc1)C(=O)OC[C@@H](C)NC(=O)[C@@H](CC=C)CC(=O)N[C@H](CO)Cc1ccccc1	n	n	1.4	n	n	n
O=C1COc2ccc(S(=O)(=O)N3CCCCC3)cc2N1	n	n	n	n	n	n
CCNC(=O)[C@@H]1[C@@H](CO)[C@@H]2Cn3c(cccc3=O)[C@@H]2N1C(=O)CC1CC1	n	n	n	n	n	n
COc1ccc(C#Cc2cnc3c(c2)C(=O)N([C@@H](C)CO)C[C@H](C)[C@H](CN(C)C(C)=O)O3)cc1	n	26	n	n	n	n
COc1ccc2c3c([nH]c2c1)[C@@H](CO)N(C(=O)c1cnccn1)CC31CCN(S(C)(=O)=O)CC1	x	34	n	n	n	x
CNC(=O)C[C@H]1CC[C@@H]2[C@H](COC[C@@H](O)CN2C(=O)Nc2ccc3c(c2)OCO3)O1	n	102.3	n	n	n	n
COc1cc2ccccc2nn1	x	n	n	n	n	x
CC(C)(C)n1nnnc1C(c1cccs1)N(Cc1ccccc1)Cc1cccnc1 (stereo not given)	n	x	x	x	x	124.4
CN(C)Cc1csc(NC(=O)Nc2ccccc2Oc2ccccc2)n1	n	n	n	n	n	73
COCC#Cc1cnc2c(c1)C(=O)N([C@H](C)CO)C[C@H](C)[C@H](CN(C)S(=O)(=O)c1cn(C)cn1)O2	n	n	n	n	n	n
O=C(Cc1cccc(NC(=O)C2CCCN(C(=O)C3CCCC3)C2)c1)Nc1cccc(C(=O)N2CCOCC2)c1 (stereo not given)	n	n	n	n	n	n
CC(=O)N(C)C[C@H]1Oc2ncc(C#Cc3ccccc3)cc2C(=O)N([C@H](C)CO)C[C@H]1C	n	48	n	n	n	n
O=C(Nc1cccc(Cl)c1)c1ccccc1	n	28	n	n	n	n
O=C(NCC[C@@H]1CC[C@@H](NS(=O)(=O)c2cccc(F)c2)[C@@H](CO)O1)Nc1cc(F)ccc1F	n	24.2	n	n	n	n
CCOC(=O)C1(Cc2cccc(OC)c2)CCN(Cc2ccccc2OC)CC1	n	n	43	x	n	n
C[C@H](CO)N1C[C@H](C)[C@H](CN(C)C(=O)C2CC2)OCc2cnnn2CCCC1=O	n	113!	n	n	n	n
COc1cc([C@H]2c3[nH]c4ccccc4c3C[C@H]3C(=O)N4[C@@H](c5cc(OC)c(OC)c(OC)c5)c5[nH]c6ccccc6c5C[C@H]4C(=O)N23)cc(OC)c1OC	n	x	x	x	x	n
COc1ccc2cc(C(=O)C3CCCN(C(=O)CSc4nnc(C)o4)C3)ccc2c1 (stereo not given)	x	n	n	n	n	x
C[C@H](CO)N1C[C@H](C)[C@H](CN(C)S(C)(=O)=O)Oc2cc(C#Cc3ccccc3)ccc2S1(=O)=O	n	28	n	n	n	n
Cc1nc2ccc(C(=O)Nc3cccc(NS(C)(=O)=O)c3)cn2c1N(C)C(=O)CCc1ccccc1	n	n	n	n	n	n
C/C(=N\NC(=O)c1cccc(S(=O)(=O)N2CCOCC2)c1)c1ccc(O)cc1	n	u	n	n	n	n
CCC(=O)N1C[C@H](C)[C@@H](OC)CN(C)C(=O)c2ccc(NC(=O)C3CC3)cc2OC[C@@H]1C	x	40	x	n	n	x
C[C@@H]1CN(C)C(=O)c2cc(N(C)C)ccc2O[C@@H]1CN(C)C	x	x	x	x	n	x
Cc1cc(C)c2[nH]c(C(=O)Nc3ccc4c(c3)OCO4)cc2c1	x	24	n	x	n	x
COc1ccc(-c2cnc3n2CCCCC3)cc1	n	44.2	x	n	n	x
C[C@@H]1CCCCO[C@H](CN(C)S(=O)(=O)c2ccc(F)cc2)[C@@H](C)CN([C@@H](C)CO)C(=O)c2cc(NC(=O)CCCN(C)C)ccc2O1	n	n	n	n	n	x
CCc1cccc2c(C(=O)COC(=O)c3ccc([N+](=O)[O-])s3)c[nH]c12	x	n	44.3	x	n	x

Assay outcomes from PubChem.
